The source made the active and inactive calls. The rule behind the calls is not given here.
Legend:
[1] = biological target: T1, Delta-type opioid receptor (Homo sapiens, UniProt P41143); experiment: Displacement of [3H]DPDPE from recombinant human delta-opioid receptor expressed in HEK293 cell membranes at 1 X 10^-5 M after 60 mins by liquid scintillation counting method relative to control
Procedure, shortened: (§1)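 Single-concentration radioligand displacement in membranes from CHO (κ, μ) or HEK293 (δ) cells expressing human receptors. Radioligands were [3H]-U69,593, [3H]-DAMGO and [3H]-DPDPE, incubated in Tris-HCl at 25 °C for 60 min, filtered and counted by scintillation. Read-out was percent inhibition of specific binding; assays were done in duplicate.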

Mu-type opioid receptor [2] = biological target: T2, Mu-type opioid receptor (Homo sapiens, UniProt P35372); experiment: Displacement of [3H]DAMGO from recombinant human mu-opioid receptor expressed in CHO cell membranes at 1 X 10^-5 M after 60 mins by liquid scintillation counting method relative to control; procedure, shortened: as §1
Mu-type opioid receptor [3] = biological target: T2, Mu-type opioid receptor; experiment: Displacement of [3H]DAMGO from recombinant human mu-opioid receptor expressed in CHO cell membranes at 1 X 10^-6 M after 60 mins by liquid scintillation counting method relative to control; procedure, shortened: as §1
[4] = biological target: T3, Kappa-type opioid receptor (Homo sapiens, UniProt P41145); experiment: Displacement of [3H]U69593 from recombinant human kappa-opioid receptor expressed in CHO cell membranes at 1 X 10^-6 M after 60 mins by liquid scintillation counting method relative to control; procedure, shortened: as §1
[5] = biological target: T1, Delta-type opioid receptor; experiment: Displacement of [3H]DPDPE from recombinant human delta-opioid receptor expressed in HEK293 cell membranes at 1 X 10^-6 M after 60 mins by liquid scintillation counting method relative to control; procedure, shortened: as §1
[6] = biological target: T3, Kappa-type opioid receptor; experiment: Displacement of [3H]U69593 from recombinant human kappa-opioid receptor expressed in CHO cell membranes at 1 X 10^-5 M after 60 mins by liquid scintillation counting method relative to control; procedure, shortened: as §1
[7] = biological target: T1, Delta-type opioid receptor; experiment: Displacement of [3H]DPDPE from recombinant human delta-opioid receptor expressed in HEK293 cell membranes after 60 mins by liquid scintillation counting method
Homo sapiens [8] = species: Homo sapiens; experiment: Selectivity ratio of Ki for displacement of [3H]DAMGO from recombinant human mu-opioid receptor expressed in CHO cell membranes to Ki for displacement of [3H]U69593 from recombinant human kappa-opioid receptor expressed in CHO cell membranes
Mus musculus [9] = experiment: Antidepressant-like activity in ICR mouse assessed as decrease in immobility time at 30 mg/kg, ip administered 30 mins prior to test measured for last 4 mins of 6 mins observation by forced swim test; format: functional, organism-based
Procedure, shortened: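 Male ICR mice (20–25 g), 10 per group, adapted ≥15 min before testing. Dosed i.p. with saline vehicle 30 min pretest. Each mouse was placed in a cylinder 10 cm wide with water 6 cm deep at 25 °C for 6 min. Immobility was scored over the last 4 min; mean ± SEM.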

Mu-type opioid receptor [10] = biological target: T2, Mu-type opioid receptor; experiment: Displacement of [3H]DAMGO from recombinant human mu-opioid receptor expressed in CHO cell membranes after 60 mins by liquid scintillation counting method
Mus musculus [11] = experiment: Anxiolytic activity in ICR mouse assessed as increase in time spent on open arms at 30 mg/kg, ip administered 30 mins prior to test measured for 5 mins by elevated plus maze test; format: functional, organism-based
Procedure, shortened: (§2)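 Male ICR mice (18–22 g), 10 per group, adapted ≥1 h. Dosed i.p. with saline vehicle 30 min pretest. Maze elevated 50 cm; each mouse started on the central platform facing an open arm. Entries and time in open and closed arms were video-tracked over 5 min, expressed as OE/(CE+OE) and OT/(OT+CT); mean ± SEM.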

[12] = biological target: T1, Delta-type opioid receptor; experiment: Antagonist activity at recombinant human delta-opioid receptor expressed in HEK293 cell membranes assessed as inhibition of DPDPE-induced [35S]GTPgammaS binding after 2 hrs by microbeta scintillation counting method; format: functional
Procedure, shortened: (§3)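 Membranes from CHO cells (κ, μ) or HEK293 cells (δ) expressing human opioid receptors. Assay buffer was 20 mM HEPES pH 7.4, 5 mM MgCl2, 100 mM NaCl, 1 mM EDTA, 1 mM DTT with GDP. GTP-γ-35S was 0.5 nM final. Agonist at ~80% max stimulation: U69,593 300 nM (κ), DAMGO (μ), DPDPE 30 nM (δ). Read by WGA SPA, 11-point curves, four-parameter fit; mean ± SEM of ≥3 experiments.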

[13] = biological target: T3, Kappa-type opioid receptor; experiment: Displacement of [3H]U69593 from recombinant human kappa-opioid receptor expressed in CHO cell membranes after 60 mins by liquid scintillation counting method
Homo sapiens [14] = species: Homo sapiens; experiment: Selectivity ratio of IC50 for antagonist activity at recombinant human mu-opioid receptor expressed in CHO cell membranes assessed as inhibition of DAMGO-induced [35S]GTPgammaS binding to IC50 for antagonist activity at recombinant human kappa-opioid receptor expressed in CHO cell membranes assessed as inhibition of U69593-induced [35S]GTPgammaS binding; procedure, shortened: as §3
Homo sapiens [15] = species: Homo sapiens; experiment: Selectivity ratio of IC50 for antagonist activity at recombinant human delta-opioid receptor expressed in HEK293 cell membranes assessed as inhibition of DPDPE-induced [35S]GTPgammaS binding to IC50 for antagonist activity at recombinant human kappa-opioid receptor expressed in CHO cell membranes assessed as inhibition of U69593-induced [35S]GTPgammaS binding; procedure, shortened: as §3
[16] = biological target: T3, Kappa-type opioid receptor; experiment: Antagonist activity at recombinant human kappa-opioid receptor expressed in CHO cell membranes assessed as inhibition of U69593-induced [35S]GTPgammaS binding after 4 hrs by microbeta scintillation counting method; format: functional; procedure, shortened: as §3
Mu-type opioid receptor [17] = biological target: T2, Mu-type opioid receptor; experiment: Antagonist activity at recombinant human mu-opioid receptor expressed in CHO cell membranes assessed as inhibition of DAMGO-induced [35S]GTPgammaS binding after 4 hrs by microbeta scintillation counting method; format: functional; procedure, shortened: as §3
Homo sapiens [18] = species: Homo sapiens; experiment: Selectivity ratio of Ki for displacement of [3H]DPDPE from recombinant human delta-opioid receptor expressed in HEK293 cell membranes to Ki for displacement of [3H]U69593 from recombinant human kappa-opioid receptor expressed in CHO cell membranes
Mus musculus [19] = experiment: Anxiolytic activity in ICR mouse assessed as increase in number of open arm entries at 30 mg/kg, ip administered 30 mins prior to test measured for 5 mins by elevated plus maze test; format: functional, organism-based; procedure, shortened: as §2

T1 sequence (P41143 whole entry): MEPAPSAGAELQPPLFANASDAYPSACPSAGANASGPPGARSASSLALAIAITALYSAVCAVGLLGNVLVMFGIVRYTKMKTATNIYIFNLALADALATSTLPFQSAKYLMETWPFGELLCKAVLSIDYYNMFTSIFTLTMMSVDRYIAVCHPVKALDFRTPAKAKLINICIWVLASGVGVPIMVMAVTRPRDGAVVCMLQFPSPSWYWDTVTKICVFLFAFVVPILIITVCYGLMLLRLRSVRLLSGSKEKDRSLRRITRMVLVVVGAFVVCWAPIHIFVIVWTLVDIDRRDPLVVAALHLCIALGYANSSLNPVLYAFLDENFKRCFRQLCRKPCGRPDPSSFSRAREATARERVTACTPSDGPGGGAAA
T3 sequence (P41145 whole entry): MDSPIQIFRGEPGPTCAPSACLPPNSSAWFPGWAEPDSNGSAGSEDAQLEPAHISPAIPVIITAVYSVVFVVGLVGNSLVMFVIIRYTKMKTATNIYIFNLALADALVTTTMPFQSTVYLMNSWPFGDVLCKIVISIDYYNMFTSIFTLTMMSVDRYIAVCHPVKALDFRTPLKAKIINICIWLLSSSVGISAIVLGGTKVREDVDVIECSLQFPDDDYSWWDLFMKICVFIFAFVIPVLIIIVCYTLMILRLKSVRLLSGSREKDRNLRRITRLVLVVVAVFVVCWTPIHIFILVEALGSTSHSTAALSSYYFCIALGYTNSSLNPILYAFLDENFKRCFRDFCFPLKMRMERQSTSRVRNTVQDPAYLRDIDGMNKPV
T2 sequence (P35372 whole entry): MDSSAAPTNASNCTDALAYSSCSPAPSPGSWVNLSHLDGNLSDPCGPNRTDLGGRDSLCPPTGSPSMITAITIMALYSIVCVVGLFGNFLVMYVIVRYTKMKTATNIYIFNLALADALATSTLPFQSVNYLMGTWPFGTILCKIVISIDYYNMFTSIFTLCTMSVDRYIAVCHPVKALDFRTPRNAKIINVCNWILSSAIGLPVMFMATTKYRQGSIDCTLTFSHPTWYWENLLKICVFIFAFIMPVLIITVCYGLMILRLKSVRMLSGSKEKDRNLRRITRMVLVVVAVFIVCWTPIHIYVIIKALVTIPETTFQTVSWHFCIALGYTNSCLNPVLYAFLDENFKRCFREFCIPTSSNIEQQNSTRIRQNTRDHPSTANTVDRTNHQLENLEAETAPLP

Row | SMILES | inhibition [1] [%] | inhibition (Mu-type opioid receptor [2]) [%] | inhibition (Mu-type opioid receptor [3]) [%] | inhibition [4] [%] | inhibition [5] [%] | inhibition [6] [%] | Ki [7] [nM] | Ratio Ki (Homo sapiens [8]) | Activity (Mus musculus [9]) | Ki (Mu-type opioid receptor [10]) [nM] | Activity (Mus musculus [11]) | IC50 [12] [nM] | Ki [13] [nM] | Ratio IC50 (Homo sapiens [14]) | Ratio IC50 (Homo sapiens [15]) | IC50 [16] [nM] | IC50 (Mu-type opioid receptor [17]) [nM] | Ratio Ki (Homo sapiens [18]) | Activity (Mus musculus [19])
1 | NC(=O)c1ccc(Oc2ccc(CN3CCCC3c3ccc(F)cc3)cc2)c2ccccc12 (stereo not drawn) | 0 | 0 | 0 | 13.8 | 0 | 39 | – | – | – | – | – | – | – | – | – | – | – | – | –
2 | Cc1cc(C)cc(C2CCCN2Cc2ccc(Oc3ccc(C(N)=O)cc3F)c(Cl)c2)c1 (stereo not drawn) | 92.4 | 94.2 | 51.4 | 98.5 | 54.1 | 100 | 191 | 14 | Active | 220 | Active | 15.8 | 15.7 | 15.5 | 1.7 | 9.32 | 144 | 12.2 | Active
3 | Cc1cc(C)cc(C2CCCN2Cc2ccc(Oc3ccc(C(N)=O)c4ccccc34)cc2)c1 (stereo not drawn) | 0 | 0 | 0 | 12.2 | 0 | 23.7 | – | – | – | – | – | – | – | – | – | – | – | – | –
4 | NC(=O)c1ccc(Oc2ccc(CN3CCCC3c3cccc(F)c3)cc2)c2ccccc12 (stereo not drawn) | 4 | 0 | 0 | 27.7 | 2.3 | 57.9 | – | – | – | – | – | – | – | – | – | – | – | – | –
5 | Cc1cccc(C2CCCN2Cc2ccc(Oc3ccc(C(N)=O)c4ccccc34)cc2)c1 (stereo not drawn) | 0 | 16.3 | 0 | 39.9 | 0 | 86.9 | > 10000 | > 5.8 | Active | > 10000 | Active | – | 1740 | – | – | – | – | > 5.8 | Active
6 | NC(=O)c1ccc(Oc2ccc(CN3CCCC3c3cccc(Cl)c3)cc2)c2ccccc12 (stereo not drawn) | 0 | 0 | 0 | 31.4 | 0 | 64.1 | – | – | – | – | – | – | – | – | – | – | – | – | –
7 | Cc1cc(C)cc(C2CCCN2Cc2ccc(Oc3ccc(C(N)=O)cc3F)c(F)c2)c1 (stereo not drawn) | 89.2 | 96.8 | 73.4 | 95.8 | 37.4 | 98.7 | 429 | 0.65 | – | 27.9 | – | – | 42.7 | – | – | – | – | 10.1 | –
8 | Cc1cc(C)cc(C2CCCN2Cc2ccc(Oc3ccc(C(N)=O)cc3F)cc2)c1 (racemic) | 87.2 | 93.6 | 56.1 | 97 | 45.5 | 100 | 91.5 | 7.6 | Active | 90.9 | Active | 95.5 | 11.9 | 3.4 | 14.3 | 6.68 | 22.6 | 7.6 | Active
9 | Cc1ccccc1C1CCCN1Cc1ccc(Oc2ccc(C(N)=O)c3ccccc23)cc1 (stereo not drawn) | 2.9 | 0 | 0 | 13.9 | 0 | 34 | – | – | – | – | – | – | – | – | – | – | – | – | –
10 | COc1ccc(C2CCCN2Cc2ccc(Oc3ccc(C(N)=O)c4ccccc34)cc2)cc1 (stereo not drawn) | 9 | 15 | 0 | 46.5 | 0 | 80.5 | > 10000 | > 2.2 | – | > 10000 | – | – | 4600 | – | – | – | – | > 2.2 | –
11 | Cc1cc(C)cc(C2CCCN2Cc2ccc(Oc3ccc(C(N)=O)cc3)c(F)c2)c1 (stereo not drawn) | 97.1 | 95.3 | 71 | 98.8 | 45.5 | 100 | 267 | 2.13 | Active | 62.8 | – | – | 29.4 | – | – | – | – | 9 | –
12 | Cc1cc(C)cc(C2CCCN2Cc2ccc(Oc3ccc(C(N)=O)cc3)c(Cl)c2)c1 (stereo not drawn) | 87.5 | 99.1 | 78.8 | 99.3 | 36.5 | 100 | 489 | 0.85 | – | 32.3 | – | – | 37.6 | – | – | – | – | 13 | –
13 | NC(=O)c1ccc(Oc2ccc(CN3CCCC3c3cccnc3)cc2)c2ccccc12 (stereo not drawn) | 0 | 52.2 | 11.3 | 5.1 | 0 | 12 | – | – | – | – | – | – | – | – | – | – | – | – | –
